Data on 18 compounds can be found in ChEMBL document CHEMBL4028863, “Exploring Heme and Hemoglobin Binding Regions of Plasmodium Heme Detoxification Protein for New Antimalarial Discovery” (J Med Chem, 2017).

Activity calls are given as the source filed them. No cut-off for these calls is given here. Some results are limits rather than exact numbers.

Data set [1] deals with Plasmodium falciparum. In words: Antiparasitic activity against late ring stage Plasmodium falciparum 3D7 infected in RBC at 50 to 100 uM after 60 hrs by ethidium bromide staining based flow cytometric analysis. It counts as functional. In a few lines: (§1)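 P. falciparum 3D7 cultures synchronized with 5% sorbitol; assay set at late ring stage, 2% hematocrit, 1% parasitemia. Compounds added at 50 and 100 μM (screen) or 5−100 μM (dose series). Parasitemia read by flow cytometry after 60 h (methods: 48 h into next cycle): ethidium bromide 10 μg/mL, 20 min, 37 °C; FL2-positive fraction of 100000 cells, uninfected RBCs as control. Triplicates.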
In general terms: Flow cytometry measures light scatter and fluorescence of single cells or particles in a stream.

Data set [2] can be described thus: Stability of the compound under freezing condition. It is filed as physicochemical.
The subject of data set [3] is Plasmodium falciparum. As to the kind of experiment: Growth inhibition of late ring stage Plasmodium falciparum 3D7 infected in RBC after 60 hrs by e thidium bromidestaining based flow cytometric analysis. It is filed as functional. In a few lines: as §1
For data set [4], the system named is Heme. As to the kind of experiment: Binding affinity to heme (unknown origin) at 20 uM by SORET assay. The procedure, abridged:
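Soret titration: 20 μM peptide in 100 mM sodium acetate pH 5.2; heme added in 3 μM increments. Spectrum recorded after each addition; change in absorbance at 400 nm plotted against heme concentration. Alanine-substituted peptide served as control.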

For data set [5], the system named is Heme. In words: Binding affinity to heme (unknown origin) assessed as reduction in heme to hemozoin conversion by Plasmodium falciparum HDP at 100 uM relative to control. The arrangement: scale not given: the % may be the effect or the level left. In a few lines:
(§2)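 Heme-to-hemozoin conversion: heme (10 mM DMSO stock) at 300 μM with 0.5 μM recombinant PfHDP in 500 mM sodium acetate pH 5.2, 4 h at 37 °C. Stopped with SDS. Pellet washed in 2.5% SDS and in 50 mM bicarbonate pH 9.1 to strip free heme. Hemozoin dissolved in 0.1N NaOH/2.5% SDS, read at 405 nm. Triplicates.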

For data set [6], the system named is Heme. In words: Binding affinity to heme (unknown origin) assessed as reduction in heme to hemozoin conversion by Plasmodium falciparum HDP. The procedure, abridged: as §2
Data set [7] in a line: Inhibition of wild type Plasmodium falciparum HDP binding to hemoglobin at 0.5 to 100 uM preincubated for 30 min followed by HDP addition measured after 1 hr by ELISA. In a few lines:
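ELISA competition: 400 ng hemoglobin preincubated with varying peptide concentrations for 30 min at 37 °C, then added to wells coated overnight at 4 °C with 200 ng recombinant PfHDP and blocked with 3% BSA. Detection with anti-Hb (1:500), then HRP anti-rabbit (1:5000) for 1 h, OPD substrate, absorbance 490 nm. Control peptide included.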

The target in the next data set is T1, Heme ligase (Plasmodium falciparum (isolate 3D7), UniProt Q8IL04).
T1 sequence (Q8IL04 whole entry): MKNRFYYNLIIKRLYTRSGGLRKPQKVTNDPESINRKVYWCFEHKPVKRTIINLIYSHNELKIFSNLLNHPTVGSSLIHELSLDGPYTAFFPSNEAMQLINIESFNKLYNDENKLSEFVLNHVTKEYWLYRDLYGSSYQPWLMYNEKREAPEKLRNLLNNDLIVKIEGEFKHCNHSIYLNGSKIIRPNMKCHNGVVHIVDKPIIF
As to the kind of experiment: Binding affinity to Plasmodium falciparum 3D7 HDP assessed as equilibrium dissociation constant by SPR assay. The procedure, abridged: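 Recombinant Pf HDP immobilised (>9500 RU) on a CM5 chip from 10 mM sodium acetate pH 4.0, then ethanolamine-blocked. Ligand was diluted from a 10 mM DMSO stock to 200 μM (2% DMSO), and a concentration series was made in PBS pH 7.4 running buffer with 2% DMSO and 0.05% P20. Eight-point DMSO solvent correction, glycine pH 2.5 regeneration, 25 °C, kinetic fit.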
(Surface plasmon resonance follows binding to a sensor surface in real time, without labels.)

Data set [8] deals with T2, Heme ligase (Plasmodium falciparum (isolate 3D7)) (UniProt Q8IL04).
T2 sequence (whole entry): T1 sequence (Q8IL04 whole entry)
The following applies: Plasmodium falciparum 3D7; 50 uM.

For data set [9], the target named is T2, Heme ligase (Plasmodium falciparum (isolate 3D7)).
For data set [10], the system named is Plasmodium falciparum. As to the kind of experiment: Antiplasmodial activity against late trophozoite stage of Plasmodium falciparum 3D7 infected in RBC assessed as gross deformaties in food vacuole at 50 to 100 uM after 12 hrs by giemsa staining based microscopic analysis. It is filed as functional. The procedure, abridged:
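Sorbitol-synchronized 3D7 late-ring cultures at 2% hematocrit and 1% parasitemia were given peptide at 50−100 μM. After 12 h, at the late trophozoite stage, Giemsa-stained smears were examined by microscopy for food vacuole morphology.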

In the case of `NS(=O)(=O)c1cccc(-c2ccc(C3Nc4ccccc4-c4nc5ccccc5n43)o2)c1` (centres undefined), the outcome with Plasmodium falciparum [1] was Active.

With `O=[N+]([O-])c1ccc(N/N=C2/C(=C/c3cccc4ccccc34)CCc3ccccc32)c([N+](=O)[O-])c1`, the outcome in the data set with Plasmodium falciparum [1] was Active. The Stability result in data set [2] is “Unstable”. The “growth inhibition (GI)” value in the data set on Plasmodium falciparum [3] was “Dose-dependent effect”.

As for `O=C(NNC(=O)C1c2ccccc2Oc2ccccc21)c1cccc(C(F)(F)F)c1`, the outcome in the data set with Plasmodium falciparum [1] was Active. In addition, the Stability entry in data set [2] is “Unstable”. The “growth inhibition (GI)” value with Plasmodium falciparum [3] was “Dose-dependent effect”.

Take `Cc1ccc(Oc2ncccc2NC(=O)c2ccc3c(c2)OCCCO3)c2c1CCC2`: in the data set on Plasmodium falciparum [1], the result was Active. In data set [2], the Stability result is recorded as “Unstable”. The “growth inhibition (GI)” value in the data set with Plasmodium falciparum [3] is “Dose-dependent effect”.

As to H-GEFKAAAASIYLNG-OH, the outcome with Heme [4] was Active.

Regarding H-GEFKHCNHSIYLNG-OH, the outcome in the data set on Heme [4] was Active. In addition, the Activity with Heme [5] is > 75%; in the data set with Heme [6], “Dose-dependent effect”.

Regarding H-LHRKNFLELGNENIDKL-OH, the inhibition (commonly the change of the read-out against control, counted positive when it falls) in data set [7] is “inactive”.

For H-MKCHNGVVHIVD-OH, in the data set with Heme [4], the result was Active. In addition, the Activity was > 75% in the data set with Heme [5] and “Dose-dependent effect” with Heme [6].

On to `Cc1ccc(-n2nnnc2SCc2nc(-c3cccc([N+](=O)[O-])c3)no2)c(C)c1`, for which, in the data set on Plasmodium falciparum [1], the outcome was Active. Moreover, the Stability entry in data set [2] is reported as “Unstable”. Besides, the “growth inhibition (GI)” value in the data set on Plasmodium falciparum [3] is “Dose-dependent effect”.

For the compound `N#Cc1cc(Cc2ccc3c(ccc4ccccc43)c2C#N)cc2c1ccc1ccccc12`, the outcome in the data set on Plasmodium falciparum [1] was Active.

In the case of `FC(F)(F)c1cccc(N2CCN(C3=Cc4ccccc4CC3)CC2)c1`, in the data set with Plasmodium falciparum [1], the result was Active. For the same compound, the Kd (in general, the free concentration of one partner at which half of the binding sites on the other are occupied at equilibrium, for simple one-to-one binding) at Heme ligase was determined as 2.96 µM. For the same compound, in data set [2], the Stability result is “Stable”. Moreover, in data set [8], the inhibition worked out at 31%. Moreover, the Ka in [9] was 3.37 ×10⁵ /M. Also, in the data set on Plasmodium falciparum [3], the “growth inhibition (GI)” value was “Dose-dependent effect”. Moreover, in the data set on Plasmodium falciparum [3] (3D7, 60 h), inhibition was half-maximal at 59.6 µM (IC50).

`COc1ccc(Oc2ccc(C(F)(F)F)cc2NS(=O)(=O)c2cccc3nonc23)cc1`: the outcome with Plasmodium falciparum [1] was Active.

In the case of `Cc1cc(=O)oc2cc(NS(=O)(=O)c3cccc4nonc34)ccc12`, in the data set with Plasmodium falciparum [1], the outcome was Active.

For `O=C(CCn1c(=O)oc2ccccc21)Nc1cc(C(F)(F)F)cc(C(F)(F)F)c1`, the outcome with Plasmodium falciparum [1] was Active.

As for H-LRNLLNNDLIVKIEGEFKH-OH, the result with Plasmodium falciparum [10] was Active. The inhibition entry in data set [7] is “Active”.

Take `C(=C1/c2ccccc2-c2c1ccc1ccccc21)/c1cc2c3c(cccc3c1)-c1ccccc1-2`: the outcome in the data set on Plasmodium falciparum [1] was Active.

In the case of `O=C(c1cccs1)c1nn(-c2ccccc2)c2nc(=O)cc(-c3ccccc3)n12`, the outcome with Plasmodium falciparum [1] was Active. In addition, the Stability entry in data set [2] was “Unstable”. In addition, the “growth inhibition (GI)” value in the data set with Plasmodium falciparum [3] is “Dose-dependent effect”.

As for `O=c1oc2ccccc2c2c1C(c1cccc([N+](=O)[O-])c1)c1c(c3ccccc3oc1=O)O2`, in the data set with Plasmodium falciparum [1], the result was Active.
